Experimental data published in ChEMBL document CHEMBL4414551, “Design, Synthesis, and Biological Evaluation of Substituted 4,6-Dihydrospiro[[1,2,3]triazolo[4,5-b]pyridine-7,3'-indoline]-2',5(3H)-dione Analogues as Potent NS4B Inhibitors for the Treatment of Dengue Virus Infection” (J Med Chem, 2019).
Activity calls are given as the source filed them. The calls are words filed in the database; no cut-off is given here.

How the values were obtained:
[1] = system: dengue virus type 2; test: Antiviral activity against Dengue virus 2 isolate P0 infected in human HuH7 cells incubated for 3 days by viral reduction assay; assay type: functional, organism-based; settings: isolate P0, Huh-7, 72 h
[2] = Cytotoxicity in human HuH7 replicon cells infected with Dengue virus 2 NGC assessed as reduction in cell viability incubated for 48 hrs by Cell-titer-Glo reagent based assay; set-up: species or system Huh-7
Method in brief: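 Huh7 cells or Huh7 replicon cells plated, then held at 37 °C with 5% CO₂ overnight. Exposed to 2-fold serial compound dilutions for 48 h, in duplicate. Viability read with CellTiter-Glo and normalized to 0.45% DMSO wells set at 100%. CC50 from four-parameter logistic fit.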

[3] = system: dengue virus type 4; test: Antiviral activity against Dengue virus 4 D4MY01-22713 infected in human HuH7 replicon cells expressing Renilla luciferase and neomycin-resistance genes assessed as reduction in viral replication incubated for 48 hrs by luciferase reporter replicon-based assay; assay type: functional, organism-based; settings: D4MY01-22713, Huh-7, 48 h
Method in brief: (§1)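 Huh7 cells stably carrying a Renilla luciferase/neomycin-resistance replicon (DENV-1 WestPac, DENV-2 NGC, DENV-3 D3MY05-34640 or DENV-4 D4MY01-22713). Cells seeded at 10k per well and incubated overnight at 37 °C, 5% CO2. Then exposed to 2-fold serial compound dilutions for 48 h, in duplicate. Luciferase read with a live-cell substrate. EC50 from four-parameter logistic fit.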

[4] = system: dengue virus type 3; test: Antiviral activity against Dengue virus 3 D3MY05-34640 infected in human HuH7 replicon cells expressing Renilla luciferase and neomycin-resistance genes assessed as reduction in viral replication incubated for 48 hrs by luciferase reporter replicon-based assay; assay type: functional, organism-based; settings: D3MY05-34640, Huh-7, 48 h; method in brief: as §1
[5] = system: dengue virus type 2; test: Antiviral activity against Dengue virus 2 NGC infected in human HuH7 replicon cells expressing Renilla luciferase and neomycin-resistance genes assessed as reduction in viral replication incubated for 48 hrs by luciferase reporter replicon-based assay; assay type: functional, organism-based; settings: Huh-7, 48 h; method in brief: as §1
[6] = system: dengue virus type 1; test: Antiviral activity against Dengue virus 1 WestPac infected in human HuH7 replicon cells expressing Renilla luciferase and neomycin-resistance genes assessed as reduction in viral replication incubated for 48 hrs by luciferase reporter replicon-based assay; assay type: functional, organism-based; settings: Huh-7, 48 h; method in brief: as §1
[7] = system: dengue virus type 2; test: Antiviral activity against Dengue virus 2 D2Y98P infected in A129 mouse model of dengue viremia assessed as reduction in viral loads in sera at 100 mg/kg, po BID for 3 days measured day 3 postinfection by viral plaque assay relative to control; assay type: functional
Method in brief: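 A129 mice (IFN-α/β receptor knockout), 3 weeks old, n = 6 per group; DENV-2 D2Y98P stock grown in BHK-21 cells, 100 µL at 10⁷ PFU/ml given subcutaneously. Oral dosing started immediately, twice daily for 3 days, as a suspension in 2.5% DMSO, 50% PEG-400 and 47.5% DPBS, or vehicle alone. Retro-orbital bleed on day 3 p.i.; plasma viremia measured by plaque assay; unpaired parametric test.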

[8] = system: dengue virus type 2; test: (§2) Antiviral activity against NS3 T606A mutant and NS4B V63L mutant containing Dengue virus 2 isolate P12-VI infected in human HuH7 cells using viral isolates selected by serial passaging in presence of (R)-5'-Chloro-3-((S)-1-(4-chlorophenyl)ethyl)-1'-(2-(dimethylamino)ethyl)-4,6-dihydrospiro[[1,2,3]triazolo[4,5-b]-pyridine-7,3'-indoline]-2',5(3H)-dione incubated for 3 days by viral reduction assay; assay type: functional, organism-based; settings: Huh-7
[9] = system: dengue virus type 2; test: as §2, with “Resistance index, ratio of EC50 for antiviral” for “Antiviral”, “assay to EC50 for antiviral activity against Dengue virus 2 isolate P0 infected in human HuH7 cells incubated for 3 days by viral reduction assay” for “assay”; assay type: functional
[10] = system: dengue virus type 2; test: Antiviral activity against Dengue virus 2 NGC infected in human HuH7 cells incubated for 48 hrs by viral titer reduction assay; assay type: functional, organism-based; settings: Huh-7, 48 h
Method in brief: (§3)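 Huh7 cells seeded the day before, then infected with DENV-2 NGC or D2Y98P at MOI 0.3 in the presence of 2-fold serial compound dilutions, in triplicate. After 48 h at 37 °C, infectious virus in the culture fluid was titrated by plaque assay. EC50 from four-parameter logistic fit.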

[11] = system: dengue virus type 2; test: Antiviral activity against Dengue virus 2 D2Y98P infected in A129 mouse model of dengue viremia assessed as reduction in viral morbidity by measuring body weight at 100 mg/kg, po BID for 3 days measured day 3 postinfection by viral plaque assay relative to control; assay type: functional, organism-based
[12] = Tmax in Sprague-Dawley rat at 20 mg/kg, po measured up to 24 hrs by LC-MS/MS analysis; assay type: ADME, organism-based; settings: in vivo
Method in brief: (§4)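 Male SD rats, n = 3, fasted 12 h, given 20 mg/kg orally. Comparison arm given 10 mg/kg as an iv bolus, n = 3. Both formulated in DMSO:20% HP-β-CD in saline (1:9). Plasma sampled from 15 min (5 min iv) to 24 h. Analysed by LC-MS/MS against an 8-point standard curve with 6 QCs. Parameters derived by non-compartmental analysis.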

[13] = Clearance in Sprague-Dawley rat at 20 mg/kg, po measured up to 24 hrs by LC-MS/MS analysis; assay type: ADME, organism-based; settings: in vivo
Method in brief: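 Male SD rats, N = 3, fasted 12 h; oral 20 mg/kg (alongside a 10 mg/kg i.v. bolus arm) formulated as DMSO solution : 20% HP-β-CD in saline = 1:9. Plasma sampled at 15 min, 30 min, 1, 2, 4, 8 and 24 h. Levels measured by LC-MS/MS against an 8-point standard curve with 6 QCs; parameters from non-compartmental analysis.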

[14] = Oral bioavailability n Sprague-Dawley rat at 20 mg/kg measured up to 24 hrs by LC-MS/MS analysis; assay type: ADME, organism-based; settings: in vivo; method in brief: as §4
[15] = system: dengue virus type 2; test: Antiviral activity against Dengue virus 2 D2Y98P infected in human HuH7 cells incubated for 48 hrs by viral titer reduction assay; assay type: functional, organism-based; settings: Huh-7, 48 h; method in brief: as §3

## CC(C)CCN1C(=O)[C@]2(CC(=O)Nc3c2nnn3[C@@H](C)c2ccc(Cl)cc2)c2cc(Cl)ccc21
[1]
  EC50: 123 nM
[2]
  CC50 at 48 h: > 10000 nM
[3]
  EC50: > 5000 nM
[4]
  EC50: 35 nM
[5]
  EC50: 160 nM
[6]
  EC50: 780 nM
[7]
  log reduction: 2.4
[8]
  EC50: 1960 nM
[9]
  Ratio EC50: 16
[10]
  EC50: 100 to 108 nM
[11]
  Activity: Active
[12]
  Tmax: 1 h
[13]
  CL/F: 59.5 mL/min/kg
[14]
  bioavailability: 30%
[15]
  EC50: 130 nM
